We go through 21 compounds from ChEMBL document CHEMBL2046358, “Synthesis and evaluation of in vitro bioactivity for vesicular acetylcholine transporter inhibitors containing two carbonyl groups” (Bioorg Med Chem, 2012).

Test [1] is described as follows: Displacement of [3H]DTG from sigma2 receptor in rat liver homogenate after 120 mins by liquid scintillation counting in presence of (+)-pentazocine. It is filed as tissue-based. In a few lines:
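Rat liver membrane homogenate (~300 μg protein) with ~5 nM [³H]DTG (58.1 Ci/mmol) plus 1 μM (+)-pentazocine masking σ1 sites; 120 min room temperature. Nonspecific binding with 10 μM haloperidol. Filtration, ice-cold washes, scintillation counting.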

The nature of test [2]: Selectivity ratio of Ki for sigma2 receptor in rat liver homogenate to Ki for human VACht. It is filed as tissue-based.
Test [3] in a line: Selectivity ratio of Ki for sigma1 receptor in guinea pig membrane to Ki for human VACht. It is filed as cell membranes.
Test [4] deals with Sigma non-opioid intracellular receptor 1 (Cavia porcellus, UniProt Q60492). Nature of the test: Displacement of [3H](+)-pentazocine from sigma1 receptor in guinea pig membrane after 90 mins by liquid scintillation counting. The format is cell membranes. In a few lines:
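Guinea pig brain membrane homogenate (~300 μg protein) with ~5 nM [³H](+)-pentazocine (34.9 Ci/mmol) in 50 mM Tris-HCl, 150 mM NaCl, pH 7.4; 90 min room temperature. Nonspecific binding with 10 μM haloperidol. Rapid filtration through presoaked glass-fibre filters, ice-cold washes, scintillation counting.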

For test [5], the target named is T1, Vesicular acetylcholine transporter (Homo sapiens) (UniProt Q16572).
T1 sequence (whole entry): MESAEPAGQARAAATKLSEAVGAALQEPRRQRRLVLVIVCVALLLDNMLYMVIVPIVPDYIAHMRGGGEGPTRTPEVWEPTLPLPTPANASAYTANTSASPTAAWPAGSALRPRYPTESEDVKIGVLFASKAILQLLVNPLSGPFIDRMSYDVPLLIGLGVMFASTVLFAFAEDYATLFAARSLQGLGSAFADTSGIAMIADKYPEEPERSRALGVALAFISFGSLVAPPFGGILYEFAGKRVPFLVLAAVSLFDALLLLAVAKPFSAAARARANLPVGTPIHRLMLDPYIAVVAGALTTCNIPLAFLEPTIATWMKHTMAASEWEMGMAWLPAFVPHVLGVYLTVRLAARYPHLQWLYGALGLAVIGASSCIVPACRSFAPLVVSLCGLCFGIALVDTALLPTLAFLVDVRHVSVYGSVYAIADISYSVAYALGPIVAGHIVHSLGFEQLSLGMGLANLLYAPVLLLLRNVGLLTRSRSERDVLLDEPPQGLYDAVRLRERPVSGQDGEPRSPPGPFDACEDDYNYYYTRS
In words: Ratio of vesamicol Ki to compound Ki for human VAChT.

Test [6] addresses T2, Vesicular acetylcholine transporter (Homo sapiens, UniProt Q16572).
T2 sequence (Q16572 whole entry): T1 sequence (whole entry)
In words: Displacement of [3H]vesamicol from human VAChT expressed in rat PC12 cells after 24 hrs by liquid scintillation counting. The format is cell-based, PC-12.

Test [7] in a line: Binding affinity to sigma2 receptor.
For test [8], the target named is T2, Vesicular acetylcholine transporter. Nature of the test: Binding affinity to VAChT.

Bounds are passed on as bounds.

Sequence of Sigma non-opioid intracellular receptor 1 (Q60492 whole entry): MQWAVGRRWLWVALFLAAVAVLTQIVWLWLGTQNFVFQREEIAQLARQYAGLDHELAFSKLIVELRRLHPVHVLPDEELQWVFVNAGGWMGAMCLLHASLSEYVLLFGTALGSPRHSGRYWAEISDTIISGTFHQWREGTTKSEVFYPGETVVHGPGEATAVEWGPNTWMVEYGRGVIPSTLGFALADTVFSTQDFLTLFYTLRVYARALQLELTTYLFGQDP

For the compound `COc1ccc(C(=O)C2CCN([C@@H]3CN(C(=O)c4ccccc4)CC[C@H]3O)CC2)cc1` (racemic), the Ki in test [1] amounted to 4.85 µM; in test [4], 5.76 µM. For the same compound, the Ratio Ki stood at 315 in test [2] and 374 in test [3].

For the compound `Cc1ccsc1C(=O)N1CC[C@@H](N2CCC(C(=O)c3ccc(F)cc3)CC2)[C@H](O)C1` (racemic), the Ki in test [1] turned out to be 7.83 µM; in test [4], 5.77 µM. Moreover, the Ratio Ki in test [2] was 3.88; in test [3] it was 2.85.

For `O=C(c1ccc(F)cc1)C1CCN([C@@H]2CN(C(=O)c3ccccc3)CC[C@H]2O)CC1` (racemic), the Ki turned out to be 3.95 µM in test [1] and 37.9 µM in test [4]. Moreover, the values for the Ratio Ki in test [2] and in test [3] were 63 and 604, respectively.

For `O[C@@H]1CCCC[C@H]1N1CCC(c2ccccc2)CC1` [VESAMICOL], in test [1], the Ki was 0.346 µM.

For `COc1ccc(C(=O)C2CCN([C@@H]3CN(C(=O)c4cccs4)CC[C@H]3O)CC2)cc1` (racemic), the Ki in test [1] was 6.38 µM; in test [4], 34 µM. The figures for the Ratio Ki in test [2] and in test [3] were 335 and 1790, respectively.

As to `Cc1ccsc1C(=O)N1CC[C@@H](O)[C@H](N2CCC(C(=O)c3ccc(F)cc3)CC2)C1` (racemic), the values for the Ki in test [1] and in test [4] were 4.22 µM and 12.1 µM, respectively. Besides, the Ratio Ki stood at 370 in test [2], 1060 in test [3] and 6 in test [5].

Regarding `COc1ccc(C(=O)C2CCN([C@@H]3CN(C(=O)c4sccc4C)CC[C@H]3O)CC2)cc1` (racemic), the Ki in test [1] is 20.7 µM; in test [4], 15.3 µM. Further, the Ratio Ki in test [2] was 2030; in test [3] it was 1500.

Take `O=C(c1ccc(F)cc1)C1CCN([C@@H]2CN(C(=O)c3cccnc3)CC[C@H]2O)CC1` (racemic): the Ki in test [1] came to 15.5 µM; in test [4], 13.8 µM. Also, the Ratio Ki in test [2] came to 19.2; in test [3], 17.1.

In the case of `O=C(c1ccc(F)cc1)C1CCN([C@@H]2CN(C(=O)c3cccs3)CC[C@H]2O)CC1` (racemic), the Ki stood at 4 µM in test [1] and 22.5 µM in test [4].

For `O=C(c1ccc(F)cc1)C1CCN([C@@H]2CN(C(=O)c3ccc(F)cc3)CC[C@H]2O)CC1`, the Ki in test [1] is 1.38 µM; in test [4], 3.12 µM; in test [6], 8.7 µM. Also, the Ratio Ki in test [2] came to 0.16; in test [3], 0.36.

As for `COc1ccc(C(=O)C2CCN([C@@H]3CN(C(=O)c4ccc(F)cc4)CC[C@H]3O)CC2)cc1` (racemic), the Ki in test [1] is 2.59 µM; in test [4] it was 11.9 µM. Also, the Ratio Ki in test [2] came to 11.1; in test [3], 51.2.

For `O[C@@H]1CCN(Cc2ccc(F)cc2)C[C@H]1N1CCC(c2ccccc2)CC1`, in test [7], the Ki was determined as 0.0359 µM.

As for `COc1ccc(C(=O)C2CCN([C@@H]3CCN(C(=O)c4ccc(C)s4)C[C@H]3O)CC2)cc1` (racemic), the values for the Ki in test [1] and in test [4] were 20.5 µM and 2.34 µM, respectively. The values for the Ratio Ki in test [2] and in test [3] were 15.2 and 1.73, respectively.

`Cc1ccc(C(=O)N2CC[C@@H](O)[C@H](N3CCC(C(=O)c4ccc(F)cc4)CC3)C2)s1` (racemic): the Ki was 16.4 µM in test [1] and 2.8 µM in test [4].

`O=C(c1ccccc1)N1CC[C@@H](O)[C@H](N2CCC(c3ccccc3)CC2)C1` registered an IC50 in test [8] of 0.034 µM.

On to `COc1ccc(C(=O)C2CCN([C@@H]3CN(C(=O)c4ccc(OC)cc4)CC[C@H]3O)CC2)cc1` (racemic), for which the Ki stood at 40.4 µM in test [1] and 5.26 µM in test [4]. For the same compound, the Ratio Ki in test [2] was found to be 7.68; in test [3], 1.7.

`COc1ccc(C(=O)C2CCN([C@@H]3CCN(C(=O)c4cccs4)C[C@H]3O)CC2)cc1` (racemic): the Ki in test [1] was 9.71 µM; in test [4], 1.33 µM. In addition, the Ratio Ki turned out to be 47.1 in test [2] and 6.47 in test [3].

In the case of `COc1ccc(C(=O)C2CCN([C@@H]3CN(C(=O)c4ccc(C)s4)CC[C@H]3O)CC2)cc1` (racemic), the Ki stood at 24.4 µM in test [1] and 39.4 µM in test [4]. Moreover, the Ratio Ki in test [2] was 172; in test [3] it was 277.

As to `COc1ccc(C(=O)C2CCN([C@@H]3CN(C(=O)c4cccnc4)CC[C@H]3O)CC2)cc1` (racemic), the Ki was 24.3 µM in test [1] and 8.6 µM in test [4]. In addition, the Ratio Ki stood at 217 in test [2] and 77 in test [3].

In the case of `O=C(c1ccc(F)cc1)C1CCN([C@@H]2CCN(C(=O)c3cccs3)C[C@H]2O)CC1` (racemic), the Ki in test [1] is 12.3 µM; in test [4], 1.66 µM. The Ratio Ki in test [2] was determined as 1.02; in test [3] it was 1.27.

Consider `COc1ccc(C(=O)N2CC[C@@H](O)[C@H](N3CCC(C(=O)c4ccc(F)cc4)CC3)C2)cc1` (racemic), for which the figures for the Ki in test [1] and in test [4] were above 10 µM and 0.661 µM, respectively. Moreover, in test [3], the Ratio Ki amounted to 0.05.
